Source: ChEMBL document CHEMBL1138242, “Synthesis, crystal structure, and activity of pyrazole-based inhibitors of p38 kinase” (J Med Chem, 2007)
Activity calls are given as the source filed them. The rule behind the calls is not given here.

Experiments:
Rattus norvegicus [1] = assay: Inhibition of LPS-induced TNF production in rat pretreated at 20 mg/kg, po after […] by ELISA; type: functional
Rattus norvegicus [2] = assay: Inhibition of LPS-induced TNF production in rat pretreated at 5 mg/kg, po after […] by ELISA; type: functional
Mus musculus [3] = assay: Decrease of arthritis incidence in collagen-induced DBA/1 mouse at 15 mg/kg, po bid; type: functional, organism-based; parameters: dose 15 mg/kg
Method in brief: (§1)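 Male DBA/1 mice; arthritis induced by subcutaneous type II chick collagen in Freund's adjuvant on days 1 and 21. Test agent given by oral gavage twice daily in Methocel/Tween, days 21-56. Weekly ip anti-TNF antibody served as comparator. Animals scored for signs of arthritis, with incidence compared with vehicle by logistic regression (p < 0.05); 8-10 mice per group.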

Mus musculus [4] = assay: Decrease of arthritis incidence in collagen-induced DBA/1 mouse at 30 mg/kg, po bid; type: functional, organism-based; parameters: dose 30 mg/kg; method in brief: as §1
MAP kinase p38 = MAP kinase p38 (Homo sapiens, UniProt O15264+Q15759+Q16539+P53778); assay: Inhibition of p38 MAPK activity assessed as EGFR phosphorylation; type: protein assay

Row | Structure (SMILES) | inhibition in vivo at 20 mg/kg (Rattus norvegicus [1]) [%] | inhibition in vivo at 5 mg/kg (Rattus norvegicus [2]) [%] | further results
1 | CN1CCN(c2[nH]nc(-c3ccc(Cl)cc3)c2-c2ccncc2)CC1 | 95 | 98 | Activity (Mus musculus [3]): Active; Activity (Mus musculus [4]): Active
2 | OC1CCCN(c2[nH]nc(-c3ccc(Cl)cc3)c2-c2ccncc2)C1 (stereo not drawn) | 75 | – | –
3 | Clc1ccc(-c2n[nH]c(N3CCN4CCC[C@H]4C3)c2-c2ccncc2)cc1 | 89 | – | –
4 | OC1CCN(c2[nH]nc(-c3ccc(Cl)cc3)c2-c2ccncc2)CC1 | 91 | 52 | –
5 | CC1CN(c2[nH]nc(-c3ccc(Cl)cc3)c2-c2ccncc2)CC(C)N1 (stereo not drawn) | 96 | 93 | –
6 | CC1CN(c2[nH]nc(-c3ccc(Cl)cc3)c2-c2ccncc2)CCN1 (stereo not drawn) | 95 | 84 | IC50 (MAP kinase p38): 16 nM
7 | Clc1ccc(-c2n[nH]c(N3CCC4CCCCC4C3)c2-c2ccncc2)cc1 (stereo not drawn) | 11 | – | –
8 | Clc1ccc(-c2n[nH]c(N3CCc4ccccc4C3)c2-c2ccncc2)cc1 | 12 | – | –
9 | CC1CCN(c2[nH]nc(-c3ccc(Cl)cc3)c2-c2ccncc2)CC1 | 16 | – | –
10 | Clc1ccc(-c2n[nH]c(N3CCCC4CCCCC43)c2-c2ccncc2)cc1 (stereo not drawn) | 33 | – | –
11 | CC1CC(C)CN(c2[nH]nc(-c3ccc(Cl)cc3)c2-c2ccncc2)C1 (stereo not drawn) | 53 | – | –
